The source of these data is ChEMBL document CHEMBL3580565, “Synthesis and Biological Evaluation of Cyclopentaquinoline Derivatives as Nonsteroidal Glucocorticoid Receptor Antagonists” (J Med Chem, 2015).

The term Cmax denotes the maximum level reached in the sampled fluid or tissue.

Molecules are shown by their SMILES.

Data set [1] can be described thus: Cmax in Sprague-Dawley rat at 1 mg/kg, iv by LC/MS/MS analysis. Format: ADME, organism-based. Further details: dose 1 mg/kg, route intravenous. Conditions: in vivo. In outline: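 Single intravenous dose to male Sprague–Dawley rats (n = 4). Jugular vein blood drawn at 0.05, 0.25, 0.5, 1, 2, 4, 8 and 24 h, heparin anticoagulant, plasma separated by centrifugation. Plasma drug level measured by LC/MS/MS.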

Data set [2] is described as follows: Cmax in Sprague-Dawley rat at 10 mg/kg, po by LC/MS/MS analysis. Format: ADME, organism-based. Details: dose 10 mg/kg, route oral. Conditions: in vivo. The method, boiled down:
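Male Sprague–Dawley rats dosed orally (n = 4). Jugular vein blood sampled at 0.25, 0.5, 1, 2, 4, 6 and 24 h into heparin, plasma obtained by centrifugation. Concentrations determined by LC/MS/MS.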

For `Cc1noc(C)c1-c1cc2c(c3c1CCC3)NC(C)(C)C(=O)C2(C)C`, the peak concentration (Cmax) in data set [1] turned out to be 633 ng/mL; in data set [2], 273 ng/mL.
